Published values from different studies.

CC(=O)Nc1cccc(-n2c(=O)n(C3CC3)c(=O)c3c(Nc4ccc(I)cc4F)n(C)c(=O)c(C)c32)c1  viability (SW1417; cell growth or viability, resazurin; 1.56 nM, 72 h): 80.5%
O=C1C(O)=C([C@H]2CC[C@H](c3ccc(Cl)cc3)CC2)C(=O)c2ccccc21  EC50 (Plasmodium falciparum; parasite growth; 3D7; blood stage): 0.0016 µM
O=C1Nc2ccccc2C(=O)CCc2ccc(O)cc21  IC50 (L6; cell growth or viability): 200 µM
CCn1cc(-c2nc(C)no2)c(=O)c2cc(F)c(N3CCC4(CC3)CC4)cc21  EC50 (Plasmodium falciparum; parasite growth; 3D7; 72 h, blood stage): 0.967 µM
CN1CCN(S(=O)(=O)c2ccc(-c3ccc4c(Nc5ccc(C(F)(F)F)nc5)ccnc4c3)cc2)CC1  EC50 (Plasmodium falciparum; parasite growth; D6; drug-resistant strain, blood stage): 0.16 µM
O=C1Nc2ccccc2C(=O)CCc2ccccc21  IC50 (L6; cell growth or viability): 53 µM
CN1CCN(c2nsnc2-c2ccc3c(Nc4ccc(OCc5cccc(F)c5)c(Cl)c4)ccnc3c2)CC1  EC50 (Plasmodium falciparum; parasite growth; D6; drug-resistant strain, blood stage): 0.1 µM
CS(=O)(=O)c1ccc2c(c1)C(=O)CCc1ccccc1C(=O)N2  IC50 (L6; cell growth or viability): > 300 µM
CCn1cc(-c2nc(C)no2)c(=O)c2cc(F)c(N3CCC(C)CC3)cc21  EC50 (Plasmodium falciparum; parasite growth; 3D7; 72 h, blood stage): 0.019 µM
CN1CCN(S(=O)(=O)c2ccc(-c3ccc4c(Nc5ccc(Cl)cn5)ccnc4c3)cc2)CC1  EC50 (Plasmodium falciparum; parasite growth; D6; drug-resistant strain, blood stage): 0.25 µM
